Source: ChEMBL document CHEMBL1134343, “Reduction in glucose levels in STZ diabetic rats by 4-(2,2-dimethyl-1-oxopropyl)benzoic acid: a prodrug approach for targeting the liver” (J Med Chem, 2001)

Columns and labels:
[1] = Area under the curve was evaluated by plasma concentration and time curve in normal rat after oral dosing of 300 uM/kg; format: ADME, organism-based
Method in brief: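 Normal Sprague-Dawley rats, single oral dose of 300 µmol/kg in 0.5% carboxymethylcellulose/0.2% Tween-80 in water, N = 5/group. Tail-tip blood taken at 2, 4, 7, 8, 24, 36 and 48 h postdose and centrifuged. Plasma AUC0-48h of active metabolite 3.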

[2] = Percent control of glucose in normal 18 hr-fasted rat model dosed at 100 umol/Kg; format: functional
Method in brief: (§1)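 Male Sprague-Dawley rats fasted 18 h, single oral dose of 100 µmol/kg in 0.5% carboxymethylcellulose/0.2% Tween-80 in water, or vehicle alone, N = 5/group. Serum glucose and β-hydroxybutyrate measured in cardiac-puncture blood at 3 h postdose. Expressed as percent of vehicle control; Student's t-test.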

[3] = Percent control of beta-hydroxybutyrate in normal 18 hr-fasted rat model dosed at 100 umol/Kg; format: functional; method in brief: as §1
Rattus norvegicus [4] = assay: Percent efficacy (reduction in blood glucose) at 70 umol/kg in STZ diabetic rats after 8.25 days.; format: functional
Method in brief: (§2)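 Sprague-Dawley rats on a high-fat diet made diabetic with STZ 40 mg/kg i.v. (tail vein). Selected by blood glucose >200 mg/dL at day 5 and by an 18 h fast plus oral dextrose load (1.35 g/kg). Dosed orally once daily for 11 days, 70 µmol/kg in CMC/Tween-80 vehicle, N = 9/group. Food removed during the 0–6 h window. Tail-tip glucose at 6 h postdose on days 8 and 11, expressed as percent efficacy (100% = 60 mg/dL).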

Rattus norvegicus [5] = assay: Percent efficacy (reduction in blood glucose) at 70 umol/kg in STZ diabetic rats after 11.25 days.; format: functional; method in brief: as §2
Rattus norvegicus [6] = species on record: Rattus norvegicus; assay: Effective dose against beta- Hydroxybutyrate in Normal 18 hr-fasted rat model; format: functional
Rattus norvegicus [7] = assay: Percent change in testes weight in a 28-day safety study in normal Sprague-Dawley rats at 380 uM/kg/day.; format: functional, Testis
Method in brief: (§3)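 28-day safety study in normal Sprague-Dawley rats dosed daily at 380, 550 or 700 µmol/kg/day. Body weight given as percent of control. Organ weight calculated as [organ/body weight (treated)]/[organ/body weight (control)]. Significance reported at p < 0.05 and p < 0.01.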

Rattus norvegicus [8] = assay: Percent change in liver weight in a 28-day safety study in normal Sprague-Dawley rats at 380 uM/kg/day.; format: functional; method in brief: as §3
Rattus norvegicus [9] = assay: Percent change in heart weight in a 28-day safety study in normal Sprague-Dawley rats at 380 uM/kg/day.; format: functional; method in brief: as §3
Rattus norvegicus [10] = assay: Percent change in body weight in a 28-day safety study in normal Sprague-Dawley rats at 380 uM/kg/day.; format: functional; method in brief: as §3
Rattus norvegicus [11] = assay: Percent change in testes weight in a 28-day safety study in normal Sprague-Dawley rats at 380,550, and 700 uM/kg/day.; format: functional, Testis; method in brief: as §3
Rattus norvegicus [12] = assay: Percent change in liver weight in a 28-day safety study in normal Sprague-Dawley rats at 550 uM/kg/day.; format: functional; method in brief: as §3
Rattus norvegicus [13] = assay: Percent change in heart weight in a 28-day safety study in normal Sprague-Dawley rats at 550 uM/kg/day.; format: functional; method in brief: as §3
Rattus norvegicus [14] = species on record: Rattus norvegicus; assay: Effective dose of the compound.; format: functional
Rattus norvegicus [15] = assay: Percent change in body weight in a 28-day safety study in normal Sprague-Dawley rats at 700 uM/kg/day.; format: functional; method in brief: as §3
Rattus norvegicus [16] = assay: Percent change in heart weight in a28-day safety study in normal Sprague-Dawley rats at 700 uM/kg/day.; format: functional; method in brief: as §3
Rattus norvegicus [17] = assay: Percent change in liver weight in a 28-day safety study in normal Sprague-Dawley rats at 700 uM/kg/day.; format: functional; method in brief: as §3
Rattus norvegicus [18] = assay: Percent change in testes weight in a 28-day safety study in normal Sprague-Dawley rats at 700 uM/kg/day.; format: functional, Testis; method in brief: as §3

SMILES | AUC [1] | Control [2] | Control [3] | Efficacy (Rattus norvegicus [4]) | Efficacy (Rattus norvegicus [5]) | other results
CCCCCCCCCCCCCCCC(=O)OCC(COC(=O)CCCCCCCCCCCCCCC)OC(=O)c1ccc(C(=O)C(C)(C)C)cc1 | 885 µg·h/mL | <60.7% | <23.6% | 62.5% | <84.7% | 
CC(C)(C)C(=O)c1ccc(CSCc2ccccc2)cc1 |  | 68.9% | 59.5% |  |  | 
CCCCCCCCCCCCCCCC(=O)OCC(COC(=O)CCCCCCCCCCCCCCC)OC(=O)CCc1ccc(C(=O)C(C)(C)C)cc1 | 930 µg·h/mL | <71.6% | <24.6% | <84% | <97.5% | 
CC(C)(C)C(=O)c1ccc(COCC(O)CO)cc1 (stereo not drawn) |  | 77.6% | <33.5% | 5.7% | 4.3% | 
CCCCCCCC/C=C/CCCCCCCC(=O)OCC(COCc1ccc(C(=O)C(C)(C)C)cc1)OC(=O)CCCCCCC/C=C/CCCCCCCC (stereo not drawn) |  | 95.1% | <20.7% | 9.5% | 21.8% | 
CC(C)(C)C(=O)c1ccc(COCCN2CCOCC2)cc1 |  | 98.2% | <23.8% | <-13.1% | -5.9% | 
CC(C)(C)C(=O)c1ccc(C(=O)OCC(COC(=O)c2ccc(C(=O)C(C)(C)C)cc2)(COC(=O)c2ccc(C(=O)C(C)(C)C)cc2)COC(=O)c2ccc(C(=O)C(C)(C)C)cc2)cc1 |  | 109.4% | 96.2% |  |  | 
CC(C)(C)C(=O)c1ccc(C(=O)OCC(O)COC(=O)c2ccc(C(=O)C(C)(C)C)cc2)cc1 | 1780 µg·h/mL | <58.4% | <11.9% | <99.5% | <111.1% | 
CC(C)(C)C(=O)c1ccc(C(=O)OCC(O)CO)cc1 (stereo not drawn) | 1450 µg·h/mL | <56.1% | <13.6% | 41.6% | <55.1% | 
CCCCCCCCCCCCCCCC(=O)OCC(COC(=O)c1ccc(C(=O)C(C)(C)C)cc1)OC(=O)CCCCCCCCCCCCCCC (stereo not drawn) | 1460 µg·h/mL | <63% | <20.5% | <75.7% | <90.2% | 
CCCCCCCCCCCCCCCC(=O)OCC(COCc1ccc(C(=O)C(C)(C)C)cc1)OC(=O)CCCCCCCCCCCCCCC (stereo not drawn) |  | 97.8% | <31.2% | 0.4% | -46.4% | 
CC(C)(C)C(=O)c1ccc(C(=O)OCC(COC(=O)c2ccc(C(=O)C(C)(C)C)cc2)OC(=O)c2ccc(C(=O)C(C)(C)C)cc2)cc1 | 128 µg·h/mL | 82.2% | <22.9% | <103.7% | <103.6% | ED50 (Rattus norvegicus [6]): 88 mg/kg/day; Change (Rattus norvegicus [7]): 102%; Change (Rattus norvegicus [8]): <113%; Change (Rattus norvegicus [9]): 101%; Change (Rattus norvegicus [10]): 95%
CC(C)(C)C(=O)c1ccc(C(=O)OC(CO)CO)cc1 | 1480 µg·h/mL | <59.3% | <10.9% | <67.4% | <88.1% | 
CCCCCCCCCCCCCCCC(=O)OC(CO)COC(=O)c1ccc(C(=O)C(C)(C)C)cc1 (stereo not drawn) | 645 µg·h/mL | <60.7% | <22.7% | <69.8% | <64.5% | 
CC(C)(C)C(=O)c1ccc(COCc2ccc(COCc3ccc(C(=O)C(C)(C)C)cc3)o2)cc1 |  | <79.7% | <17.3% | 6.2% | -3.9% | 
CC(C)(C)C(=O)c1ccc(COCC2(COCc3ccc(C(=O)C(C)(C)C)cc3)CCCO2)cc1 |  | <78.1% | <12.7% | 45.6% | 40.1% | 
CC(C)(C)C(O)c1ccc(C(=O)OCC(COC(=O)c2ccc(C(O)C(C)(C)C)cc2)OC(=O)c2ccc(C(O)C(C)(C)C)cc2)cc1 (stereo not drawn) | 1160 µg·h/mL | <57% | <32.5% | 49.8% | <61% | 
CC(C)(C)C(=O)c1ccc(COCc2cccc(COCc3ccc(C(=O)C(C)(C)C)cc3)n2)cc1 |  | 98.2% | <32.5% | 18.2% | -6.8% | 
CC(C)(C)C(=O)c1ccc(COC/C=C/COCc2ccc(C(=O)C(C)(C)C)cc2)cc1 |  | 88.1% | <15% | 1.4% | -5.3% | 
CC(C)(C)C(=O)c1ccc(CSCCSCc2ccc(C(=O)C(C)(C)C)cc2)cc1 |  | 79.7% | 82.6% |  |  | 
CC(C)(C)C(=O)c1ccc(C(=O)OCCC(COC(=O)c2ccc(C(=O)C(C)(C)C)cc2)COC(=O)c2ccc(C(=O)C(C)(C)C)cc2)cc1 |  | 98.6% | <28.8% |  |  | ED50 (Rattus norvegicus [6]): 96.2 mg/kg/day; Change (Rattus norvegicus [11]): 100%; Change (Rattus norvegicus [12]): 101%; Change (Rattus norvegicus [13]): 100%
COCC(COC)OC(=O)c1ccc(C(=O)C(C)(C)C)cc1 | 1130 µg·h/mL | <69.4% | <15.5% | <75.8% | 54.9% | 
CCCCCCCCOCC(COCCCCCCCC)OC(=O)c1ccc(C(=O)C(C)(C)C)cc1 |  | <82.9% | <20.1% |  |  | 
CC(C)(C)C(=O)c1ccc(C(=O)OCC(CO)(CO)COC(=O)c2ccc(C(=O)C(C)(C)C)cc2)cc1 |  | <68.9% | <14.3% |  |  | ED50 (Rattus norvegicus [14]): 3.4 mg/kg/day
CC(C)(C)C(=O)c1ccc(COCC(COCc2ccc(C(=O)C(C)(C)C)cc2)OCc2ccc(C(=O)C(C)(C)C)cc2)cc1 |  | 74.1% | <19.6% | 25.9% | 3.8% | 
Cc1ccc(C2(C(C)(C)C)OCCO2)cc1 | 1510 µg·h/mL | <58% | <12% | <52% | <64% | Change (Rattus norvegicus [15]): <76%; Change (Rattus norvegicus [16]): 92%; Change (Rattus norvegicus [17]): 215%; Change (Rattus norvegicus [18]): <46%
CCCCCCCCCCCCCCCC(=O)OCC(COC(=O)CCCCCCCCCCCCCCC)OCc1ccc(C(=O)C(C)(C)C)cc1 | 92 µg·h/mL | 111.6% | <57.2% | 24.8% | 35.5% | ED50 (Rattus norvegicus [6]): 127 mg/kg/day
